Assay results as given in ChEMBL document CHEMBL4382232, “Grayanane Diterpenoid Glucosides from the Leaves of Rhododendron micranthum and Their Bioactivities Evaluation” (2018).
Calls of active or inactive are those of the source. No cut-off for these calls is given here.

Tests used:
SW480 = assay: Cytotoxicity against human SW480 cells at 40 uM after 48 hrs by MTT assay; type: functional, cell-based
A549 = assay: Cytotoxicity against human A549 cells at 40 uM after 48 hrs by MTT assay; type: functional, cell-based
HL-60 = assay: Cytotoxicity against human HL60 cells at 40 uM after 48 hrs by MTT assay; type: functional, cell-based
MCF7 = assay: Cytotoxicity against human MCF7 cells at 40 uM after 48 hrs by MTT assay; type: functional, cell-based
SMMC-7721 = assay: Cytotoxicity against human SMMC7721 cells at 40 uM after 48 hrs by MTT assay; type: functional, cell-based
[1] = target: T1, Tyrosine-protein phosphatase non-receptor type 1 (Homo sapiens) (UniProt P18031); assay: Inhibition of recombinant human PTP1B at 40 uM using pNPP as substrate preincubated for 10 mins followed by substrate addition and measured after 30 mins at 5 mins time interval for 30 mins
T1 sequence (whole entry): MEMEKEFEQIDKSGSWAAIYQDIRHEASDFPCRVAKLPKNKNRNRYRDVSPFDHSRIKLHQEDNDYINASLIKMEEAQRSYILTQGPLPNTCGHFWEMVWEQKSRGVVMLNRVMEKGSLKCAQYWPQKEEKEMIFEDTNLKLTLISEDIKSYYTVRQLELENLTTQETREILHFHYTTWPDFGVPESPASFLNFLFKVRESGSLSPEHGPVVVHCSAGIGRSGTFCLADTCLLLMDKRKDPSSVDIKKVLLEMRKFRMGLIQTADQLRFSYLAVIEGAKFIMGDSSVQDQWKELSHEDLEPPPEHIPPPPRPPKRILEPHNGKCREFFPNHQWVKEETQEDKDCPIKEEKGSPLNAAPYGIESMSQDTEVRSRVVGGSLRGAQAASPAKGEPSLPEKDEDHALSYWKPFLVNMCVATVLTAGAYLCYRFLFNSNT

Mus musculus = assay: Antinociceptive activity in Kunming mouse model of acetic-acid-induced writhing assessed as inhibition of writhing numbers at 5 mg/kg measured for 30 mins relative to control; type: functional; conditions: for inhibition in vivo at 5 mg/kg: 0.5 h
In short: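 Acetic-acid-induced writhing model in Kunming mice (10 per group); doses 0.2, 1.0 and 5.0 mg/kg; vehicle-treated and morphine positive-control groups; inhibition of writhing relative to vehicle; mean ± SEM; one-way ANOVA with Bonferroni test. Animal work approved by institutional ethics committee.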

RAW264.7 = assay: Anti-inflammatory activity in mouse RAW264.7 cells assessed as inhibition of LPS-induced NO production at 40 uM; type: functional, cell-based

SMILES	inhibition [1]	Activity (SW480)	Activity (A549)	Activity (HL-60)	Activity (MCF7)	Activity (SMMC-7721)	inhibition (Mus musculus)	inhibition (RAW264.7)	inhibition in vivo at 5 mg/kg (Mus musculus) [%]
C=C1[C@H]2C[C@H](O)C(C)(C)[C@@]2(O)[C@H](O)C[C@@]23C[C@@H](CC[C@@H]12)[C@](C)(O[C@@H]1O[C@H](CO)[C@@H](O)[C@H](O)[C@H]1O)C3	inactive	inactive	inactive	inactive	inactive	inactive	Active	inactive	
C=C1[C@@H]2CC[C@@H]3C[C@]2(C=C3C)C[C@@H](O)[C@@]2(O)[C@H]1C[C@H](O[C@@H]1O[C@H](CO)[C@@H](O)[C@H](O)[C@H]1O)C2(C)C	inactive	inactive	inactive	inactive	inactive	inactive		inactive	
C=C1[C@@H]2CC[C@@H]3C[C@@]2(C[C@@H](O)[C@@]2(O)[C@H]1C[C@H](O)C2(C)C)C[C@@]3(C)O[C@@H]1O[C@H](CO)[C@@H](O)[C@H](O)[C@H]1O	inactive	inactive	inactive	inactive	inactive	inactive		inactive	> 50
C[C@H]1[C@@H]2C[C@H](O[C@@H]3O[C@H](CO)[C@@H](O)[C@H](O)[C@H]3O)C(C)(C)[C@]23O[C@]12CC[C@@H]1C[C@@]2(C[C@H]3O)C[C@@]1(C)O	inactive	inactive	inactive	inactive	inactive	inactive	Active	inactive	
CC1=C2CC[C@@H]3[C@@H](O)[C@@]2(C[C@@H](O)[C@@]2(O)[C@H]1C[C@H](O[C@@H]1O[C@H](CO)[C@@H](O)[C@H](O)[C@H]1O)C2(C)C)C[C@@]3(C)O	inactive	inactive	inactive	inactive	inactive	inactive		inactive	> 50
C=C1[C@H]2C[C@H](O)C(C)(C)[C@]2(O)CC[C@@]23C[C@@](O)(CC[C@@H]12)[C@](C)(O[C@@H]1O[C@H](CO)[C@@H](O)[C@H](O)[C@H]1O)C3	inactive	inactive	inactive	inactive	inactive	inactive	Active	inactive	
C=C1[C@@H]2CC[C@H]3C(C)=C[C@]2(C[C@@H](O)[C@@]2(O)[C@H]1C[C@H](O[C@@H]1O[C@H](CO)[C@@H](O)[C@H](O)[C@H]1O)C2(C)C)[C@@H]3O	inactive	inactive	inactive	inactive	inactive	inactive		inactive	50
C=C1[C@H]2C[C@H](O[C@@H]3O[C@H](CO)[C@@H](O)[C@H](O)[C@H]3O)C(C)(C)[C@]2(O)CC[C@@]23C[C@@](O)(CC[C@@H]12)[C@](C)(O)C3	inactive	inactive	inactive	inactive	inactive	inactive		inactive	
CC1(C)[C@@H](O[C@@H]2O[C@H](CO)[C@@H](O)[C@H](O)[C@H]2O)C[C@H]2[C@](C)(O)[C@@H]3CC[C@@H]4[C@@H](O)[C@@]3(C[C@@H](O)[C@@]21O)C[C@@]4(C)O	inactive	inactive	inactive	inactive	inactive	inactive		inactive	> 50
C=C1[C@H]2C[C@H](O)C(C)(C)[C@]2(O)CC[C@@]23C[C@@H](CC[C@@H]12)[C@](C)(O[C@@H]1O[C@H](CO)[C@@H](O)[C@H](O)[C@H]1O)C3	inactive	inactive	inactive	inactive	inactive	inactive	inactive	inactive	

More lines, main results first:

inhibition [1]	SMILES	Activity (SW480)	Activity (A549)	Activity (HL-60)	Activity (MCF7)	Activity (SMMC-7721)	inhibition (Mus musculus)	inhibition (RAW264.7)	inhibition in vivo at 5 mg/kg (Mus musculus) [%]
inactive	C=C1[C@@H]2CC[C@@H]3C[C@@]2(C[C@@H](O)[C@@]2(O)[C@H]1C[C@@H](O[C@@H]1O[C@H](CO)[C@@H](O)[C@H](O)[C@H]1O)C2(C)C)C[C@@]3(C)O	inactive	inactive	inactive	inactive	inactive	Active	inactive	
inactive	C=C1[C@@H]2CC[C@@H]3C[C@@]2(C[C@@H](O)[C@@]2(O)[C@H]1C[C@H](O[C@@H]1O[C@H](CO)[C@@H](O)[C@H](O)[C@H]1O)C2(C)C)C[C@@]3(C)O	inactive	inactive	inactive	inactive	inactive	Active	inactive	
inactive	C=C1[C@@H]2CC[C@@H]3[C@@H](OC(C)=O)[C@@]2(C[C@@H](O)[C@@]2(O)[C@H]1C[C@H](O[C@@H]1O[C@H](CO)[C@@H](O)[C@H](O)[C@H]1O)C2(C)C)C[C@@]3(C)O	inactive	inactive	inactive	inactive	inactive	Active	inactive	
inactive	C=C1[C@@H]2CC[C@@H]3[C@@H](OC(C)=O)[C@@]2(C[C@@H](O)[C@@]2(O)[C@H]1C[C@H](O)C2(C)C)C[C@@]3(C)O[C@@H]1O[C@H](CO)[C@@H](O)[C@H](O)[C@H]1O	inactive	inactive	inactive	inactive	inactive		inactive	> 50
inactive	C=C1[C@@H]2CC[C@@H]3C[C@]2(C[C@@]3(C)O)[C@H](O)[C@@H](O)[C@@]2(O)[C@H]1C[C@H](O[C@@H]1O[C@H](CO)[C@@H](O)[C@H](O)[C@H]1O)C2(C)C	inactive	inactive	inactive	inactive	inactive		inactive	
inactive	C=C1[C@H]2C[C@H](O[C@@H]3O[C@H](CO)[C@@H](O)[C@H](O)[C@H]3O)C(C)(C)[C@@]2(O)[C@H](O)C[C@@]23C[C@@H](CC[C@@H]12)[C@](C)(O)C3	inactive	inactive	inactive	inactive	inactive	inactive	inactive	
inactive	C=C1[C@@H]2CC[C@@H]3[C@@H](O)[C@@]2(C[C@@H](O)[C@@]2(O)[C@H]1C[C@H](O[C@@H]1O[C@H](CO)[C@@H](O)[C@H](O)[C@H]1O)C2(C)C)C[C@@]3(C)O	inactive	inactive	inactive	inactive	inactive		inactive	> 50
inactive	CC(=O)O[C@@H]1[C@H]2CC[C@H]3[C@@](C)(O)[C@@H]4C[C@H](O[C@@H]5O[C@H](CO)[C@@H](O)[C@H](O)[C@H]5O)C(C)(C)[C@@]4(O)[C@H](O)C[C@@]13C[C@@]2(C)O	inactive	inactive	inactive	inactive	inactive	inactive	inactive	
